Assay results as given in ChEMBL document CHEMBL1134408, “Antitumor agents. 207. Design, synthesis, and biological testing of 4beta-anilino-2-fluoro-4'-demethylpodophyllotoxin analogues as cytotoxic and antiviral agents” (2001).
Values after ≈ are worked out from the molar mass of the structure shown.

What was measured:
[1] = GI values against KB cells (nasopharyngeal carcinoma); type: functional; conditions: Homo sapiens
Human betaherpesvirus 5 = experiment: Inhibitory activity against human cytomegalovirus (HCMV); type: functional; conditions: for IC50: read-out: ID50 (the source's name)
Method in brief: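 Confluent HEL fibroblasts infected with Towne strain CMV at 1–2 PFU/cell, with or without a drug dilution series. Antiviral effect read either as extracellular virus yield (day-6 supernatant titred by plaque assay on HEL, counted at 2 weeks) or as viral DNA by 32P-CMV-probe dot hybridization with scintillation counting of dots.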

A549 [2] = experiment: GI values against A549 cells (lung cancer); type: functional; conditions: Homo sapiens
CAKI-1 [3] = experiment: GI values against CAKI-1 cells(renal carcinoma); type: functional; conditions: Homo sapiens
Human alphaherpesvirus 1 [4] = experiment: Minimum inhibitory concentration against herpesvirus simplex 1; type: functional
Method in brief: (§1)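 Plaque elimination in pre-formed confluent Vero monolayers, HSV-1 strain KOS or HSV-2 strain 186, ~100 PFU inoculum for 30 min. Overlay medium had 0.5% calf serum, 1% carboxymethylcellulose and drug dilutions. Crystal violet fix/stain at 2 days; macroscopic plaques scored. ED100 = dilution fully eliminating plaques without monolayer toxicity. MIC = lowest dilution reducing plaque size/number. Repeated at least twice.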

Human alphaherpesvirus 2 [5] = experiment: Minimum inhibitory concentration against herpesvirus simplex 2; type: functional; method in brief: as §1
Human alphaherpesvirus 1 [6] = experiment: Effective dose required to inhibit 100% against herpesvirus simplex 1; type: functional; method in brief: as §1
Vero [7] = experiment: Minimum inhibitory concentration for cell growth inhibition (Herpesvirus activity); type: functional; conditions: Chlorocebus sabaeus
Method in brief: (§2)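 Cells seeded at 50 000 cells/mL with a drug dilution series, exposed 2 days; cell number by sulforhodamine B staining. ED25 interpolated from dose–response as the concentration cutting absorbency by 25%. MIC = lowest dilution giving detectable growth inhibition. Triplicate wells; absorbency within 5%, ED25 within 30% across independent tests.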

Human alphaherpesvirus 2 [8] = experiment: Effective dose required to inhibit 100% against herpesvirus simplex 2; type: functional; method in brief: as §1
Vero [9] = experiment: Effective dose required to inhibit 25% of cell growth (Herpesvirus activity); type: functional, Chlorocebus sabaeus; method in brief: as §2
[10] = % inhibition against KB cells (nasopharyngeal carcinoma) at 0.04 ug/mL; type: functional; conditions: Homo sapiens
HEL = experiment: Inhibitory activity against HEL cells; type: functional; conditions: Homo sapiens, read-out: ED50 (the source's name)
Method in brief: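 Human embryonic lung fibroblasts in MEM/10% FBS, 6% CO2, seeded at 50 000 cells/mL with a drug dilution series. Exposure 15 days; viability and cell counts by trypan blue. ED50 (50% growth reduction versus untreated cells) interpolated from dose–response data.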

A549 [11] = experiment: % inhibition against A549 cells (lung cancer) at 0.4 ug/mL; type: functional; conditions: Homo sapiens
CAKI-1 [12] = experiment: % inhibition against CAKI-1 cells(renal carcinoma) at 4 ug/mL.; type: functional; conditions: Homo sapiens
CAKI-1 [13] = experiment: % inhibition against CAKI-1 cells(renal carcinoma) at 0.4 ug/mL.; type: functional; conditions: Homo sapiens
CAKI-1 [14] = experiment: % inhibition against CAKI-1 cells(renal carcinoma) at 0.04 ug/mL.; type: functional; conditions: Homo sapiens
MCF7 [15] = experiment: % inhibition against MCF-7 cells (breast cancer) at 4 ug/mL; type: functional; conditions: Homo sapiens
MCF7 [16] = experiment: % inhibition against MCF-7 cells (breast cancer) at 0.04 ug/mL; type: functional; conditions: Homo sapiens
A549 [17] = experiment: % inhibition against A549 cells (lung cancer) at 0.04 ug/mL; type: functional; conditions: Homo sapiens
[18] = % inhibition against KB cells (nasopharyngeal carcinoma) at 0.4 ug/mL; type: functional; conditions: Homo sapiens
A549 [19] = experiment: % inhibition against A549 cells (lung cancer) at 4 ug/mL; type: functional; conditions: Homo sapiens
[20] = % inhibition against KB cells (nasopharyngeal carcinoma) at 4 ug/mL; type: functional; conditions: Homo sapiens
MCF7 [21] = experiment: % inhibition against MCF-7 cells (breast cancer) at 0.4 ug/mL; type: functional; conditions: Homo sapiens
[22] = Selectivity index (ED50/ID50) value of the compound; type: functional
Method in brief: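 Ratio of ED50 for growing HEL cells (15-day trypan blue count) to ID50 against Towne strain CMV in HEL fibroblasts.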

Homo sapiens = species on record: Homo sapiens; experiment: Cytotoxicity against HEL cells

Work on `COc1cc([C@@H]2c3cc4c(cc3[C@@H](Nc3ccc([N+](=O)[O-])cc3)[C@H]3COC(=O)[C@H]23)OCO4)cc(OC)c1O` yielded a GI50 [1] of 501 nM, an IC50 (Human betaherpesvirus 5) of 350 nM and a GI50 (A549 [2]) of 158 nM. It also gave a GI50 (CAKI-1 [3]) of 158 nM.

With `COc1cc([C@@H]2c3cc4c(cc3[C@@H](Nc3ccc(N)cc3)[C@H]3COC(=O)[C@H]23)OCO4)cc(OC)c1O` the GI50 [1] was 794 nM, the IC50 (Human betaherpesvirus 5) was 1250 nM and the GI50 (A549 [2]) was 316 nM. The GI50 (CAKI-1 [3]) was 316 nM.

With `COc1cc([C@@H]2c3cc4c(cc3[C@H](O)[C@H]3COC(=O)[C@H]23)OCO4)cc(OC)c1OC` [PODOFILOX] the MIC (Human alphaherpesvirus 1 [4]) was 0.01 µM (≈ 4.14 ng/mL), the MIC (Human alphaherpesvirus 2 [5]) was 0.01 µM (≈ 4.14 ng/mL) and the ED100 (Human alphaherpesvirus 1 [6]) was 50 nM. It also gave an MIC (Vero [7]) of 0.008 µM (≈ 3.32 ng/mL), an IC50 (Human betaherpesvirus 5) of under 100 nM and a GI50 (A549 [2]) of 7.94 nM. The ED100 (Human alphaherpesvirus 2 [8]) was 100 nM, the ED25 (Vero [9]) was 0.02 µM and the GI50 (CAKI-1 [3]) was 100 nM.

In the case of `COc1cc([C@@H]2c3cc4c(cc3[C@@H](Nc3ccc(C#N)cc3)[C@H]3COC(=O)[C@]23F)OCO4)cc(OC)c1O`, the inhibition at 0.04 µg/mL [10] is reported as 5%, the EC50 (HEL) is reported as 8.43 µM and the inhibition at 0.4 µg/mL (A549 [11]) is reported as 11.9%. It also gave an inhibition at 4 µg/mL (CAKI-1 [12]) of 28.4%, an inhibition at 0.4 µg/mL (CAKI-1 [13]) of 9.5% and an inhibition at 0.04 µg/mL (CAKI-1 [14]) of 7.9%. It also gave an inhibition at 4 µg/mL (MCF7 [15]) of 45.8%, an ID90 (Human betaherpesvirus 5) of 4.29 µM and an IC50 (Human betaherpesvirus 5) of 760 nM. It also gave an inhibition at 0.04 µg/mL (MCF7 [16]) of 7.7%, an inhibition at 0.04 µg/mL (A549 [17]) of 11.1% and an inhibition at 0.4 µg/mL [18] of 4.2%. The inhibition at 4 µg/mL (A549 [19]) was 52.5%, the inhibition at 4 µg/mL [20] was 30.5% and the inhibition at 0.4 µg/mL (MCF7 [21]) was 8.2%. For the same compound, the SI [22] was 11.1.

Work on `COc1cc([C@@H]2c3cc4c(cc3[C@@H](Nc3ccc5c(c3)OCCC5=O)[C@H]3COC(=O)[C@H]23)OCO4)cc(OC)c1O` yielded a GI50 [1] of 631 nM, a GI50 (A549 [2]) of 100 nM and a GI50 (CAKI-1 [3]) of 126 nM.

`COc1cc([C@@H]2c3cc4c(cc3[C@@H](O[C@@H]3O[C@@H]5CO[C@@H](C)O[C@H]5[C@H](O)[C@H]3O)[C@H]3COC(=O)[C@H]23)OCO4)cc(OC)c1O` [ETOPOSIDE] showed an ED50 (Homo sapiens) of 8.64 µM, a GI50 [1] of 200 nM and an IC50 (Human betaherpesvirus 5) of 1030 nM. For the same compound, the GI50 (A549 [2]) was 6310 nM, the SI [22] was 8.4 and the GI50 (CAKI-1 [3]) was 6310 nM.

In the case of `COc1cc([C@@H]2c3cc4c(cc3[C@H](O[Si](C)(C)C(C)(C)C)[C@H]3COC(=O)[C@]23F)OCO4)cc(OC)c1OC`, the MIC (Vero [7]) is reported as 6 µM (≈ 3280 ng/mL) and the ED25 (Vero [9]) is reported as 25 µM.
